Experimental data gathered from unrelated publications.
Compare with care: the assays were run in different laboratories.
Target: Serine/threonine-protein kinase Sgk2 (SGK2, Homo sapiens, UniProt Q9HBY8)
Sequence (Q9HBY8 1-367, as in one of the studies): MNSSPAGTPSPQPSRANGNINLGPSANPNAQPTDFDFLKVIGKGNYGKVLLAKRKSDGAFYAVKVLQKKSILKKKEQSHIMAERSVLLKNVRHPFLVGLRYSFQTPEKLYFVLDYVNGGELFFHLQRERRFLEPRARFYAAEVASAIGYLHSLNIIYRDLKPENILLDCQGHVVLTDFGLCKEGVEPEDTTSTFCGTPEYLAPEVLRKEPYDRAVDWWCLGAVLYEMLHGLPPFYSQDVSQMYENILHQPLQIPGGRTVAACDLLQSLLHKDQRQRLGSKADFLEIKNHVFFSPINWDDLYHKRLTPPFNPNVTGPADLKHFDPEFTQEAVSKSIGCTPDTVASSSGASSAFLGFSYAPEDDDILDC

| SMILES | assay | setting | remaining binding |
| --- | --- | --- | --- |
| CN(CCCC(F)(F)F)c1nccc(-c2cnn3ncccc23)n1 | binding | 1 µM | 93% |
| Cn1cc(Cl)c2c(Oc3c(F)cc(Nc4cc(Cl)nc(N)n4)cc3F)ccnc21 | cell-free assay, competition with immobilised ligand | 0.1 µM | 86% |
| C[C@H]1CCN(c2nccc(-c3cnn4ncccc34)n2)C1 | binding | 1 µM | 65% |
| FC(F)(F)Oc1cccc(-c2cnc3ccc(-c4ccncc4)nn23)c1 | binding, competition with immobilised ligand | 5 µM | 77% |
| Cc1nc(N2CC[C@@H](O)C2)ncc1-c1cc(C(F)(F)F)cc2[nH]ncc12 | binding, competition with immobilised ligand | 1 µM | 88% |
| O=C(NCC1CCOCC1)c1n[nH]cc1NC(=O)c1c(F)cccc1F | binding, competition with immobilised ligand | 1 µM | 94% |
| CNC(=O)[C@@H]1CC[C@@H](n2c(-c3ccc4cnccc4c3)nc3ccc(C(=O)NCc4cccc(C(N)=O)c4)cc32)C1 | binding, competition with immobilised ligand | 1 µM | 100% |
| c1cncc(-c2cccc(Nc3nccc(NC4CCCCC4)n3)c2)c1 | binding, competition with immobilised ligand | 10 µM | 95% |
| O=C(c1ccc(Nc2ncc(Cl)c(-c3cc4ccccc4s3)n2)cc1)N1CCC(N2CCCC2)CC1 | binding, competition with immobilised ligand | 1 µM | 48% |
| O=C(NCc1ncc(C(F)(F)F)cc1Cl)c1ccc2c(c1)C1(CCS(=O)(=O)CC1)[C@H](C1CC1)N2S(=O)(=O)c1ccc(F)cc1 | cell-free assay, competition with immobilised ligand | 1 µM | 83% |
| CN(C)c1nccc(-c2cnc3ncccn23)n1 | binding | 1 µM | 81% |
| Cc1cnc(Nc2ccc(C(=O)N3CCC(N4CCCC4)CC3)cc2)nc1-c1cc2ccccc2s1 | binding, competition with immobilised ligand | 1 µM | 29% |
| N[C@@H]1CCN(c2nccc(-c3cnn4ncccc34)n2)C1 | binding | 1 µM | 100% |
| COc1cnc(Nc2cccc(S(N)(=O)=O)c2)nc1N1CCN(c2ccccc2)CC1 | binding, competition with immobilised ligand | 1 µM | 82% |
| COc1ccc2c(c1)O[C@H](c1ccc(OC)c(OC)c1)C[C@@H]2NC(=O)C1(c2ccc3c(c2)OC(F)(F)O3)CC1 | cell-free assay, competition with immobilised ligand | 1 µM | 100% |
| Cc1cnn2ncc(-c3ccnc(N(C)C)n3)c2c1 | binding | 1 µM | 84% |
| CC1=C(C#N)C(c2ccc3c(c2)c(NC(=O)c2ccccc2C)nn3C)C(C#N)=C(C)N1 | cell-free assay, competition with immobilised ligand | 1 µM | 73% |
| O=C(NCCCN1CCOCC1)c1ccc(Nc2ncc(Cl)c(-c3ccc(Cl)s3)n2)cc1 | binding, competition with immobilised ligand | 1 µM | 100% |
| CN(C)c1nccc(-c2cnn3ncccc23)n1 | binding | 1 µM | 75% |
| Cc1cc(C)c(-n2ccn3nc(-c4cccnc4)cc23)cc1NC(=O)c1cc(C#N)cc(S(F)(F)(F)(F)F)c1 | cell-free assay, competition with immobilised ligand | 0.1 µM | 100% |
